Measurements: ChEMBL document CHEMBL5058577, “EUbOPEN Chemogenomics Library 2 (Multiplex)” (2022)

System: Fibroblast
Experiment: Multiplex assay against human fibroblast
Format: toxicity, cell-based
Method in brief: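 At seeding, live cells were stained with Hoechst33342, BioTracker Green Microtubule Cytoskeleton Dye, MitoTracker Red and Annexin V Alexa Fluor 680. After compound addition they were imaged on a CQ1 microscope at 37°C and 5% CO2, and CellPathfinder machine-learning gating sorted them into Hoechst high-intensity objects or normal cells, with normal cells further split into healthy, pyknosed or fragmented nuclei and pyknosed cells into mitotic or apoptotic. Tubulin, mitochondrial-mass and membrane-permeability phenotypes are given as per cents of cells with healthy nuclei.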

[1] = 12 h, 1 µM, compound concentration 1 uM, replicate 1
[2] = 12 h, 1 µM, compound concentration 1 uM, replicate 2
[3] = 12 h, 10 µM, compound concentration 10 uM, replicate 1
[4] = 12 h, 10 µM, compound concentration 10 uM, replicate 2
[5] = 24 h, 1 µM, compound concentration 1 uM, replicate 1
[6] = 24 h, 1 µM, compound concentration 1 uM, replicate 2
[7] = 24 h, 10 µM, compound concentration 10 uM, replicate 1
[8] = 24 h, 10 µM, compound concentration 10 uM, replicate 2
[9] = 48 h, 1 µM, compound concentration 1 uM, replicate 1
[10] = 48 h, 1 µM, compound concentration 1 uM, replicate 2
[11] = 48 h, 10 µM, compound concentration 10 uM, replicate 1
[12] = 48 h, 10 µM, compound concentration 10 uM, replicate 2

With Cc1ccccc1C(=O)Nc1ccc(C(=O)N2CCCC(N(C)C)c3ccccc32)cc1.Cl (centres undefined) the “Population Apoptotic (%)” value [1] was 52%, the “Population Fragmented Nuclei (%)” value [1] was 16% and the “Population Healthy Nuclei (%)” value [1] was 71%. The “Population Hoechst High Intensity Objects (%)” value [1] was 0%, the “Population Membrane Permeable-Phenotype (%)” value [1] was 0% and the “Population Mitochondria Different-Phenotype (%)” value [1] was 5%. For the same compound, the “Population Mitotic Cells (%)” value [1] was 47%, the “Population Normal (%)” value [1] was 100% and the “Population Pyknosed Nuclei (%)” value [1] was 12%. For the same compound, the “Population Tubulin-Different-Phenotype (%)” value [1] was 31%, the “Total Cell Count” value [1] was 167 and the “Population Apoptotic (%)” value [2] was 36%. For the same compound, the “Population Fragmented Nuclei (%)” value [2] was 22%, the “Population Healthy Nuclei (%)” value [2] was 55% and the “Population Hoechst High Intensity Objects (%)” value [2] was 1%. For the same compound, the “Population Membrane Permeable-Phenotype (%)” value [2] was 10%, the “Population Mitochondria Different-Phenotype (%)” value [2] was 3% and the “Population Mitotic Cells (%)” value [2] was 63%. For the same compound, the “Population Normal (%)” value [2] was 98%, the “Population Pyknosed Nuclei (%)” value [2] was 21% and the “Population Tubulin-Different-Phenotype (%)” value [2] was 45%. For the same compound, the “Total Cell Count” value [2] was 155, the “Population Apoptotic (%)” value [3] was 58% and the “Population Fragmented Nuclei (%)” value [3] was 26%. The “Population Healthy Nuclei (%)” value [3] was 50%, the “Population Hoechst High Intensity Objects (%)” value [3] was 1% and the “Population Membrane Permeable-Phenotype (%)” value [3] was 1%. The “Population Mitochondria Different-Phenotype (%)” value [3] was 12%, the “Population Mitotic Cells (%)” value [3] was 41% and the “Population Normal (%)” value [3] was 98%. For the same compound, the “Population Pyknosed Nuclei (%)” value [3] was 22%, the “Population Tubulin-Different-Phenotype (%)” value [3] was 70% and the “Total Cell Count” value [3] was 108. For the same compound, the “Population Apoptotic (%)” value [4] was 45%, the “Population Fragmented Nuclei (%)” value [4] was 29% and the “Population Healthy Nuclei (%)” value [4] was 47%. The “Population Hoechst High Intensity Objects (%)” value [4] was 4%, the “Population Membrane Permeable-Phenotype (%)” value [4] was 4% and the “Population Mitotic Cells (%)” value [4] was 54%. The “Population Normal (%)” value [4] was 95%, the “Population Pyknosed Nuclei (%)” value [4] was 23% and the “Population Tubulin-Different-Phenotype (%)” value [4] was 61%. For the same compound, the “Total Cell Count” value [4] was 109, the “Population Apoptotic (%)” value [5] was 38% and the “Population Fragmented Nuclei (%)” value [5] was 15%. The “Population Healthy Nuclei (%)” value [5] was 76%, the “Population Hoechst High Intensity Objects (%)” value [5] was 1% and the “Population Membrane Permeable-Phenotype (%)” value [5] was 0%. For the same compound, the “Population Mitochondria Different-Phenotype (%)” value [5] was 8%, the “Population Mitotic Cells (%)” value [5] was 61% and the “Population Normal (%)” value [5] was 98%. For the same compound, the “Population Pyknosed Nuclei (%)” value [5] was 8%, the “Population Tubulin-Different-Phenotype (%)” value [5] was 30% and the “Total Cell Count” value [5] was 160. The “Population Apoptotic (%)” value [6] was 43%, the “Population Fragmented Nuclei (%)” value [6] was 28% and the “Population Healthy Nuclei (%)” value [6] was 49%. The “Population Hoechst High Intensity Objects (%)” value [6] was 5%, the “Population Membrane Permeable-Phenotype (%)” value [6] was 8% and the “Population Mitochondria Different-Phenotype (%)” value [6] was 2%. The “Population Mitotic Cells (%)” value [6] was 56%, the “Population Normal (%)” value [6] was 94% and the “Population Pyknosed Nuclei (%)” value [6] was 21%. The “Population Tubulin-Different-Phenotype (%)” value [6] was 50%, the “Total Cell Count” value [6] was 157 and the “Population Apoptotic (%)” value [7] was 58%. For the same compound, the “Population Fragmented Nuclei (%)” value [7] was 30%, the “Population Healthy Nuclei (%)” value [7] was 58% and the “Population Hoechst High Intensity Objects (%)” value [7] was 1%. The “Population Membrane Permeable-Phenotype (%)” value [7] was 0%, the “Population Mitochondria Different-Phenotype (%)” value [7] was 12% and the “Population Mitotic Cells (%)” value [7] was 41%. For the same compound, the “Population Normal (%)” value [7] was 98%, the “Population Pyknosed Nuclei (%)” value [7] was 11% and the “Population Tubulin-Different-Phenotype (%)” value [7] was 68%. For the same compound, the “Total Cell Count” value [7] was 111, the “Population Apoptotic (%)” value [8] was 57% and the “Population Fragmented Nuclei (%)” value [8] was 37%. For the same compound, the “Population Healthy Nuclei (%)” value [8] was 42%, the “Population Hoechst High Intensity Objects (%)” value [8] was 4% and the “Population Membrane Permeable-Phenotype (%)” value [8] was 9%. For the same compound, the “Population Mitochondria Different-Phenotype (%)” value [8] was 11%, the “Population Mitotic Cells (%)” value [8] was 42% and the “Population Normal (%)” value [8] was 95%. For the same compound, the “Population Pyknosed Nuclei (%)” value [8] was 20%, the “Population Tubulin-Different-Phenotype (%)” value [8] was 72% and the “Total Cell Count” value [8] was 107. The “Population Apoptotic (%)” value [9] was 33%, the “Population Fragmented Nuclei (%)” value [9] was 13% and the “Population Healthy Nuclei (%)” value [9] was 79%. For the same compound, the “Population Hoechst High Intensity Objects (%)” value [9] was 3%, the “Population Membrane Permeable-Phenotype (%)” value [9] was 0% and the “Population Mitochondria Different-Phenotype (%)” value [9] was 4%. The “Population Mitotic Cells (%)” value [9] was 66%, the “Population Normal (%)” value [9] was 96% and the “Population Pyknosed Nuclei (%)” value [9] was 7%. For the same compound, the “Population Tubulin-Different-Phenotype (%)” value [9] was 28%, the “Total Cell Count” value [9] was 158 and the “Population Apoptotic (%)” value [10] was 53%. The “Population Fragmented Nuclei (%)” value [10] was 32%, the “Population Healthy Nuclei (%)” value [10] was 50% and the “Population Membrane Permeable-Phenotype (%)” value [10] was 8%. For the same compound, the “Population Mitochondria Different-Phenotype (%)” value [10] was 5%, the “Population Mitotic Cells (%)” value [10] was 46% and the “Population Pyknosed Nuclei (%)” value [10] was 17%. The “Population Tubulin-Different-Phenotype (%)” value [10] was 54%, the “Total Cell Count” value [10] was 155 and the “Population Apoptotic (%)” value [11] was 91%. The “Population Fragmented Nuclei (%)” value [11] was 24%, the “Population Healthy Nuclei (%)” value [11] was 60% and the “Population Hoechst High Intensity Objects (%)” value [11] was 7%. For the same compound, the “Population Membrane Permeable-Phenotype (%)” value [11] was 0%, the “Population Mitochondria Different-Phenotype (%)” value [11] was 12% and the “Population Mitotic Cells (%)” value [11] was 8%. For the same compound, the “Population Normal (%)” value [11] was 92%, the “Population Pyknosed Nuclei (%)” value [11] was 14% and the “Population Tubulin-Different-Phenotype (%)” value [11] was 51%. The “Total Cell Count” value [11] was 88, the “Population Apoptotic (%)” value [12] was 73% and the “Population Fragmented Nuclei (%)” value [12] was 43%. For the same compound, the “Population Healthy Nuclei (%)” value [12] was 43%, the “Population Hoechst High Intensity Objects (%)” value [12] was 3% and the “Population Membrane Permeable-Phenotype (%)” value [12] was 8%. The “Population Mitochondria Different-Phenotype (%)” value [12] was 14%, the “Population Mitotic Cells (%)” value [12] was 26% and the “Population Normal (%)” value [12] was 96%. The “Population Pyknosed Nuclei (%)” value [12] was 13%, the “Population Tubulin-Different-Phenotype (%)” value [12] was 70% and the “Total Cell Count” value [12] was 113.
